According to ChEMBL document CHEMBL2434966, “Novel N-4-piperazinyl-ciprofloxacin-chalcone hybrids: synthesis, physicochemical properties, anticancer and topoisomerase I and II inhibitory activity” (Eur J Med Chem, 2013):
Converted amounts (≈) assume the structure as drawn.

Tests used:
U-251 = test: Growth inhibition of human U251 cells after 48 hrs by sulforhodamine B assay; type: functional; conditions: U-251, 48 h
Summary of the method: (§1)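 NCI 60-cell panel, five concentrations (10-fold dilutions, 0.01–100 µM), 48 h continuous exposure; SRB protein stain read spectrophotometrically. Percent growth from time-zero, untreated-control and treated absorbances. GI50 is the concentration giving 50% lower net protein increase than control. Values beyond the tested range are reported as more or less than the highest or lowest concentration.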

NCI-H460 = test: Growth inhibition of human NCI-H460 cells assessed as cell growth at 10^-5 M after 48 hrs by sulforhodamine B assay; type: functional; conditions: NCI-H460, 48 h, read-out: Activity
Summary of the method: (§2)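 NCI 60-cell-line primary one-dose screen. Cells were exposed to a single 10^-5 M concentration for 48 h. The end point was sulforhodamine B protein staining, read spectrophotometrically. Results are reported as percent growth of treated cells relative to untreated control cells.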

SNB-19 = test: Growth inhibition of human SNB19 cells after 48 hrs by sulforhodamine B assay; type: functional; conditions: SNB-19, 48 h; summary of the method: as §1
HCT-15 = test: Growth inhibition of human HCT15 cells assessed as cell growth at 10^-5 M after 48 hrs by sulforhodamine B assay; type: functional; conditions: HCT-15, 48 h, read-out: Activity
Summary of the method: (§3)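 NCI 60-cell-line primary screen. Single concentration of 10^-5 M, 48 h incubation. End point by sulforhodamine B protein staining read spectrophotometrically. Reported as percent growth of treated cells relative to untreated control cells.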

RXF 393 [1] = test: Growth inhibition of human RXF393 cells assessed as cell growth at 10^-5 M after 48 hrs by sulforhodamine B assay; type: functional; conditions: RXF 393, 48 h, read-out: Activity; summary of the method: as §2
MDA-MB-468 = test: Growth inhibition of human MDA-MB-468 cells after 48 hrs by sulforhodamine B assay; type: functional; conditions: MDA-MB-468, 48 h
Summary of the method: (§4)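 NCI five-dose screen on the full 60-cell-line panel. Cells were given 10-fold dilutions from 10^-4 to 10^-8 M with continuous 48 h exposure, and growth was read by SRB staining. Percent growth was taken from time-zero, control and treated absorbances. GI50, TGI and LC50 were then derived, the GI50 being the concentration that gives a 50% lower net protein increase than control.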

COLO 205 = test: Growth inhibition of human COLO205 cells assessed as cell growth at 10^-5 M after 48 hrs by sulforhodamine B assay; type: functional; conditions: COLO 205, 48 h, read-out: Activity; summary of the method: as §3
A498 = test: Growth inhibition of human A498 cells assessed as cell growth at 10^-5 M after 48 hrs by sulforhodamine B assay; type: functional; conditions: A498, 48 h, read-out: Activity; summary of the method: as §3
HCT-116 = test: Growth inhibition of human HCT116 cells assessed as cell growth at 10^-5 M after 48 hrs by sulforhodamine B assay; type: functional; conditions: HCT-116, 48 h, read-out: Activity; summary of the method: as §3
SK-MEL-5 = test: Growth inhibition of human SK-MEL-5 cells assessed as cell growth at 10^-5 M after 48 hrs by sulforhodamine B assay; type: functional; conditions: SK-MEL-5, 48 h, read-out: Activity; summary of the method: as §2
OVCAR-4 = test: Growth inhibition of human OVCAR4 cells after 48 hrs by sulforhodamine B assay; type: functional; conditions: OVCAR-4, 48 h; for CC50: read-out: LC50 (the source's name); summary of the method: as §4
SF-268 = test: Growth inhibition of human SF268 cells after 48 hrs by sulforhodamine B assay; type: functional; conditions: SF-268, 48 h; for CC50: read-out: LC50 (the source's name); summary of the method: as §4
SN12C = test: Growth inhibition of human SN12C cells after 48 hrs by sulforhodamine B assay; type: functional; summary of the method: as §4
CAKI-1 = test: Growth inhibition of human CAKI-1 cells assessed as cell growth at 10^-5 M after 48 hrs by sulforhodamine B assay; type: functional; conditions: CAKI-1, 48 h, read-out: Activity; summary of the method: as §3
SNB-75 = test: Growth inhibition of human SNB75 cells after 48 hrs by sulforhodamine B assay; type: functional; conditions: SNB-75, 48 h; for CC50: read-out: LC50 (the source's name); summary of the method: as §1
DU-145 [2] = test: Growth inhibition of human DU145 cells assessed as cell growth at 10^-5 M after 48 hrs by sulforhodamine B assay; type: functional; conditions: DU-145, 48 h, read-out: Activity; summary of the method: as §3
SW-620 = test: Growth inhibition of human SW620 cells assessed as cell growth at 10^-5 M after 48 hrs by sulforhodamine B assay; type: functional; conditions: SW-620, 48 h, read-out: Activity
Summary of the method: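 NCI primary one-dose screen: single concentration of 10^-5 M added to culture, 48 h incubation, SRB protein-dye endpoint. Percent growth of treated cells measured spectrophotometrically against untreated controls.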

TK-10 = test: Growth inhibition of human TK10 cells after 48 hrs by sulforhodamine B assay; type: functional; conditions: TK-10, 48 h; for CC50: read-out: LC50 (the source's name); summary of the method: as §1
KM12 = test: Growth inhibition of human KM12 cells assessed as cell growth at 10^-5 M after 48 hrs by sulforhodamine B assay; type: functional; conditions: KM12, 48 h, read-out: Activity; summary of the method: as §3
DU-145 [3] = test: Growth inhibition of human DU145 cells after 48 hrs by sulforhodamine B assay; type: functional; conditions: DU-145, 48 h
Summary of the method: (§5)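 NCI 60-panel five-dose test at 10-fold dilutions, 10^-4 to 10^-8 M, with 48 h continuous exposure and SRB protein read-out. Percent growth derived from time-zero, untreated-control and treated absorbances. GI50 is the concentration where [(Ti-Tz)/(C-Tz)]×100 = 50. TGI is taken at Ti = Tz. LC50 is taken at [(Ti-Tz)/Tz]×100 = -50.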

OVCAR-8 = test: Growth inhibition of human OVCAR8 cells assessed as cell growth at 10^-5 M after 48 hrs by sulforhodamine B assay; type: functional; conditions: OVCAR-8, 48 h, read-out: Activity; summary of the method: as §2
RXF 393 [4] = test: Growth inhibition of human RXF393 cells after 48 hrs by sulforhodamine B assay; type: functional; conditions: RXF 393, 48 h; for CC50: read-out: LC50 (the source's name); summary of the method: as §4
[5] = Aqueous solubility of the compound at pH 6.9 by UV spectroscopic analysis; type: physicochemical; conditions: aqueous solution
Summary of the method: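 Excess solid (10 mg) shaken in buffer at pH 6.9 or 7.8, 37 °C. The filtrate was diluted into the linear calibration range and dissolved drug measured by UV absorbance at λmax 272 nm. Values are the average of at least three agreeing independent measurements.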

[6] = Growth inhibition of human Hs 578T cells after 48 hrs by sulforhodamine B assay; type: functional; conditions: for CC50: read-out: LC50 (the source's name); summary of the method: as §5
MDA-MB-435 = test: Growth inhibition of human MDA-MB-435 cells assessed as cell growth at 10^-5 M after 48 hrs by sulforhodamine B assay; type: functional; conditions: MDA-MB-435, 48 h, read-out: Activity; summary of the method: as §2

SMILES: O=C(CN1CCN(c2cc3c(cc2F)c(=O)c(C(=O)O)cn3C2CC2)CC1)Nc1ccc(C(=O)/C=C/c2ccccc2)cc1
- GI50 (U-251): 2.92 µM
- LC50 (concentration killing 50% of cells) (U-251): > 100 µM
- TGI (U-251): > 100 µM
- growth at 10 µM (NCI-H460): 7.12%
- GI50 (SNB-19): 3.05 µM
- LC50 (SNB-19): > 100 µM
- TGI (SNB-19): > 100 µM
- growth at 10 µM (HCT-15): 56.8%
- growth at 10 µM (RXF 393 [1]): 41.7%
- GI50 (MDA-MB-468): 2.45 µM
- LC50 (concentration killing 50% of starting cells) (MDA-MB-468): > 100 µM
- TGI (MDA-MB-468): 23.2 µM
- growth at 10 µM (COLO 205): 108%
- growth at 10 µM (A498): 57.7%
- growth at 10 µM (HCT-116): -83.6%
- growth at 10 µM (SK-MEL-5): 13.6%
- GI50 (OVCAR-4): 9.47 µM
- TGI (OVCAR-4): > 100 µM
- CC50 (OVCAR-4): > 100 µM
- GI50 (SF-268): 4.13 µM
- TGI (SF-268): > 100 µM
- CC50 (SF-268): > 100 µM
- GI50 (SN12C): 3.02 µM
- LC50 (lethal concentration, 50% net cell kill) (SN12C): > 100 µM
- TGI (SN12C): > 100 µM
- growth at 10 µM (CAKI-1): 73.1%
- GI50 (SNB-75): 3.22 µM
- TGI (SNB-75): > 100 µM
- CC50 (SNB-75): > 100 µM
- growth at 10 µM (DU-145 [2]): 43.1%
- growth at 10 µM (SW-620): 41%
- GI50 (TK-10): 4.19 µM
- TGI (TK-10): > 100 µM
- CC50 (TK-10): > 100 µM
- growth at 10 µM (KM12): 25.3%
- GI50 (DU-145 [3]): 3.74 µM
- LC50 (concentration killing 50% of starting cells) (DU-145 [3]): > 100 µM
- TGI (DU-145 [3]): > 100 µM
- growth at 10 µM (OVCAR-8): 6.3%
- GI50 (RXF 393 [4]): 2.5 µM
- TGI (RXF 393 [4]): > 100 µM
- CC50 (RXF 393 [4]): > 100 µM
- solubility [5]: 2.73 µg/mL (≈ 4.59 µM)
- GI50 [6]: 4.99 µM
- TGI [6]: > 100 µM
- CC50 [6]: > 100 µM
- growth at 10 µM (MDA-MB-435): 19.2%

SMILES: COc1cc(/C=C/C(=O)c2ccc(NC(=O)CN3CCN(c4cc5c(cc4F)c(=O)c(C(=O)O)cn5C4CC4)CC3)cc2)cc(OC)c1OC
- GI50 (U-251): 0.33 µM
- LC50 (concentration killing 50% of cells) (U-251): 12.9 µM
- TGI (U-251): 1.29 µM
- growth at 10 µM (NCI-H460): -20%
- GI50 (SNB-19): 2.78 µM
- LC50 (SNB-19): > 100 µM
- TGI (SNB-19): > 100 µM
- growth at 10 µM (HCT-15): 18.2%
- growth at 10 µM (RXF 393 [1]): -87.6%
- GI50 (MDA-MB-468): 0.33 µM
- LC50 (concentration killing 50% of starting cells) (MDA-MB-468): 40.7 µM
- TGI (MDA-MB-468): 1.78 µM
- growth at 10 µM (COLO 205): -12.8%
- growth at 10 µM (A498): -43.8%
- growth at 10 µM (HCT-116): -88.2%
- growth at 10 µM (SK-MEL-5): -42.9%
- GI50 (OVCAR-4): 1.61 µM
- TGI (OVCAR-4): 84.6 µM
- CC50 (OVCAR-4): > 100 µM
- GI50 (SF-268): 1.06 µM
- TGI (SF-268): 61.2 µM
- CC50 (SF-268): > 100 µM
- GI50 (SN12C): 0.53 µM
- LC50 (lethal concentration, 50% net cell kill) (SN12C): > 100 µM
- TGI (SN12C): 12.2 µM
- growth at 10 µM (CAKI-1): 57.2%
- GI50 (SNB-75): 5.75 µM
- TGI (SNB-75): > 100 µM
- CC50 (SNB-75): > 100 µM
- growth at 10 µM (DU-145 [2]): 2.17%
- growth at 10 µM (SW-620): 6.38%
- GI50 (TK-10): 1.29 µM
- TGI (TK-10): 16.5 µM
- CC50 (TK-10): > 100 µM
- growth at 10 µM (KM12): -65.1%
- GI50 (DU-145 [3]): 0.67 µM
- LC50 (concentration killing 50% of starting cells) (DU-145 [3]): > 100 µM
- TGI (DU-145 [3]): > 100 µM
- growth at 10 µM (OVCAR-8): 4.74%
- GI50 (RXF 393 [4]): 0.34 µM
- TGI (RXF 393 [4]): 1.06 µM
- CC50 (RXF 393 [4]): 3.47 µM
- solubility [5]: 2.13 µg/mL (≈ 3.11 µM)
- GI50 [6]: 53.8 µM
- TGI [6]: > 100 µM
- CC50 [6]: > 100 µM
- growth at 10 µM (MDA-MB-435): -1.52%
